From PubChem
TAAR1 ag – human TAAR1 agonists, primary screen, Fluo-8 calcium fluorescence, CHO RD-HGA16 cells; 360,000 compounds, 0.99% hits; activation, % at 3 µM; Trace amine-associated receptor 1 (Homo sapiens), Q96RJ0; vehicle wells 0%, saturating PEA agonist 100%; AID 624467, 2012;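 active means activation above the mean activation of all test compounds in the run plus 3 SD, cut at about 38% in these data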
Target sequence (Q96RJ0 whole entry, looked up): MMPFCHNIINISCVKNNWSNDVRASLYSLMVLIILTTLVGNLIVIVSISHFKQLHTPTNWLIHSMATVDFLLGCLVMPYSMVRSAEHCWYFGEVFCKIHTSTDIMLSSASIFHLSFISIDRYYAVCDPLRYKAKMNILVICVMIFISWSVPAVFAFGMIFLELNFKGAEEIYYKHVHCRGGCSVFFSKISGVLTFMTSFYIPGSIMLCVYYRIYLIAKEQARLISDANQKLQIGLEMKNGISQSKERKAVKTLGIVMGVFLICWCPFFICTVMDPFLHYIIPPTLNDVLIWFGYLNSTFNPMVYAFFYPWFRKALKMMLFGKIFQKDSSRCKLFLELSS
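Signal – calcium-sensitive Fluo-8 signal, excitation 470-495, emission 515-575 nm · System – RD-HGA16 (CHO) cells co-expressing Gα16 and hTAAR1 · Incubation – 17-24 h seeding, 75 min 37 °C dye, 30 min RT · Compound dosing – 3 µM single concentration · Repeats – no replicates (n 1)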
GPR7 antagonist – GPR7 receptor antagonists, primary screen, cell-based, fluorescence, single concentration. GPR7-expressing cells, fluorescence antagonist assay. inhibition, % at 4.4 µM. 290,000 compounds, 1.1% hits; in the data active means inhibition above about 16%, passing the limit was not always enough;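 further: cells stimulated with the agonist NPW; 0% = agonist with vehicle and 100% = vehicle without agonist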
TAAR1 antagonist – human TAAR1 antagonists, primary screen, Fluo-8 calcium fluorescence, CHO RD-HGA16 cells; AID 624466, 2012; Trace amine-associated receptor 1 (Homo sapiens), Q96RJ0; 360,000 compounds, 1.5% hits; inhibition, % at 3 µM; antagonist;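 active means inhibition above a per-plate cutoff, the mean inhibition of test compounds on that plate plus 3 SD, cut at about 49% in these data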;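 further: 0% = DMSO plus EC80 beta-PEA response and 100% = DMSO alone without agonist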
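Test system: CHO RD-HGA16 cells bearing hTAAR1 | Reagent: β-PEA, EC80 | Compound dosing: 3 µM, single point | Schedule: Dye loading 75 min at 37 °C, then 30 min room temperature | Signal: Calcium fluorescence with Fluo-8 | Evaluation: Percent inhibition of PEA-evoked calcium signal, max/basal emission ratio | Control set: DMSO-only wells and EC80 β-PEA-stimulated wells | Repeats: Singlicate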
OX1R antag-1 – antagonists of human orexin 1 receptor (OX1R). OX1R-expressing cells, FRET antagonist read-out. inhibition, % at 6.6 µM. 330,000 compounds, 1.8% hits. AID 485270, 2010; in the data active means inhibition mostly above about 38%, no sharp cut-off; inactive means mostly below about 40%;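 further: 0% = agonist challenge alone and 100% = reference antagonist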
Target sequence (O43613 whole entry, looked up): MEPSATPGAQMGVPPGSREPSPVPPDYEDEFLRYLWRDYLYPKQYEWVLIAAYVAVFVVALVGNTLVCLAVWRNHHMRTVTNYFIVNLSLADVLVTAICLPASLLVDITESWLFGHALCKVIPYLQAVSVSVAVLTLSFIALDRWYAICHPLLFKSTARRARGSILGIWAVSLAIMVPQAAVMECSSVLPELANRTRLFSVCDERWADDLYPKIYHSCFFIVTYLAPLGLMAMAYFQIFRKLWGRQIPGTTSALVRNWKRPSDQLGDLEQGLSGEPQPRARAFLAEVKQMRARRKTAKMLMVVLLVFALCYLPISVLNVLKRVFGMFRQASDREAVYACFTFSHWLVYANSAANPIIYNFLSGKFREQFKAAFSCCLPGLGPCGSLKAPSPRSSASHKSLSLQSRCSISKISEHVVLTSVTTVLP
OX1R antag-2 – OX1R (HCRTR1) antagonists, primary screen, fluorescence, CHO/OX1R cells, Fluo-8 calcium, orexin A; 330,000 compounds, 0.43% hits; AID 434989, 2010; inhibition, % at 5 µM; Fluo-8 calcium fluorescence;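 active means inhibition above its plate's threshold, mean inhibition of all tested compounds on the plate plus 3 SD, cut at about 37% in these data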;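 further: 0% = orexin A challenge wells and 100% = SB-334867-A antagonist wells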
CHO parental Ca – ATP-evoked calcium signal inhibitors, parental CHO, primary screen, counter-screen for OX1R antagonist project, cell-based, fluorescence, Fluo-8 calcium dye; 330,000 compounds, 0.63% hits; inhibition, % at 5.6 µM; parental CHO-K1, ATP-induced calcium, Fluo-8 fluorescence;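 active means inhibition above that plate's mean sample inhibition plus 3 SD, cut at about 26% in these data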;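 further: 0% = ATP-challenged DMSO wells and 100% = DMSO wells without ATP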
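Measured by: calcium-sensitive Fluo-8 fluorescence / Test system: CHO parental line / Controls: ATP-challenged DMSO wells low, unchallenged DMSO wells high / Measure: % inhibition / Compound: single nominal dose of 5.6 µM per compound / Replicates: single well per compound, no replicates / Reagent: ATP as calcium-mobilizing challenge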
Numbers without * were called inactive; . = no result shown. Compounds with a hit are over-represented: about 4.6% of the library has one in this group of screens.

SMILES | TAAR1 ag | GPR7 antagonist | TAAR1 antagonist | OX1R antag-1 | OX1R antag-2 | CHO parental Ca
O=C(Nc1cccc(-c2cn3ccccc3n2)c1)c1cccs1 | 1.8 | 5.2 | -2.8 | 71.0* | 1.9 | -4.1
NCCc1ccn[nH]1 | 39.8* | . | -9.7 | 4.2 | -1.9 | 3.3
COC(=O)C1=C(C)N(Cc2ccc(C(F)(F)F)cc2)C(=NCc2cccc(C(F)(F)F)c2)NC1c1ccccc1C(F)(F)F (centres undefined) | 0.3 | . | -19.4 | . | . | .
O=C(O)c1ccccc1C(=O)Nc1ccc(Oc2cccc(C(F)(F)F)c2)nc1 | -1.3 | -1.1 | -3.2 | 13.9 | -2.3 | -16.2
CC(=O)c1cccc(N=Cc2c(O)c3ccccc3oc2=O)c1 | -0.9 | -15.8 | 4.3 | 21.5 | -21.7 | -7.7
CCc1ccc([C@@H]2CC=C(C(=O)O)CN2S(=O)(=O)c2ccc(C)cc2)cc1 | 5.9 | . | 3.6 | 5.6 | 0.0 | -15.3
CN(C)c1ccc(/C=C(\C#N)C(=O)OCC(=O)N(C)C2CCS(=O)(=O)C2)cc1 (centres undefined) | 2.5 | . | 13.7 | 35.0* | 1.2 | -3.7
O=C(NNC(=S)NC(=O)c1ccccc1[N+](=O)[O-])c1ccc(Cl)cc1Cl | 5.9 | -3.0 | -11.1 | 20.4 | -4.3 | 0.7
CN(C)CCCN1C(=O)c2cccc3c(Br)ccc(c23)C1=O | 1.6 | 1.6 | -16.1 | 63.7* | -26.8 | -13.3
COc1ccc(NC(=O)N2CCN(c3ccc([N+](=O)[O-])cc3)CC2)cc1 | 3.3 | 4.9 | 28.0 | 25.2 | 9.2 | 5.7
C=CC[C@H](CC(=O)N(CCO)Cc1ccccc1)C(=O)N[C@@H](C)COC(=O)[C@@H](CC=C)Cc1ccc(F)cc1 | 20.3 | . | 53.6* | 24.8 | 3.4 | -16.7
CN(C)CCOC(C1CCCCC1)C1CCCCC1 | 25.8 | 34.1* | -12.9 | 6.7 | -25.7 | -9.4
COc1ccc(-c2ccc3c(c2)C2CC3CCN2)cc1 (centres undefined) | 3.0 | . | -0.4 | . | . | .
Cc1cc(NC(=O)c2cc(-c3ccccc3C)nc3ccccc23)no1 | 1.7 | -11.2 | 10.2 | 20.1 | -34.7 | -20.0
CC(C)n1cnc2c(NCc3ccccc3)cc(N[C@H](C)CO)cc21 | . | . | . | 74.5* | 5.7 | -12.2
S=c1[nH]cc(-c2ccc(Cl)cc2)n1Cc1ccccc1 | 1.2 | -6.5 | -29.2 | 10.3 | -21.6 | 92.9*
COc1ccc(-c2noc(CCC(=O)N3CCN(c4ccccc4OC)CC3)n2)cc1 | 5.9 | . | 26.5 | 1.9 | -10.8 | -19.0
Nc1ccc(S(=O)(=O)NCC(=O)OC2CCOC2=O)cc1[N+](=O)[O-] (centres undefined) | 5.3 | . | 8.2 | 14.2 | -8.4 | -5.0
Cc1ccccc1NC(=O)Cc1nc(COC(=O)COc2ccccc2C(C)C)cs1 | 1.7 | . | 54.6* | -3.9 | 28.4 | -26.3
CCN(c1ccccc1)S(=O)(=O)c1cc(C(=O)NCc2ccco2)ccc1C | 6.5 | . | -0.8 | 0.0 | 0.1 | -5.9
c1ccc(CCN2CCN(c3ncnc4c3cnn4-c3ccccc3)CC2)cc1 | 41.4* | -13.7 | 32.1 | 11.7 | -20.8 | -15.5
O=C1CCCCCC(=O)[C@H](O)C[C@H](c2ccccc2)O1 | 1.3 | . | -7.7 | . | . | .
COc1ccc(NC(=O)CCc2nnc3ccc(N4CCC5(CC4)OCCO5)nn23)cc1 | 6.4 | -1.5 | -20.7 | 12.7 | -19.0 | -9.8
CC(C)(C)S(=O)N1Cc2cc(C(=O)NCC(F)(F)F)nc(-c3cccc(-c4cccc(F)c4)c3)c2[C@@H]1CCO (some centres undefined) | 14.7 | . | 50.8* | . | . | .
CCOc1ccc([C@@H]2CC=C(C(=O)O)[C@H](c3ccc(F)cc3)N2S(=O)(=O)c2ccc(C)cc2)cc1 | 13.0 | . | 15.2 | 21.8 | 1.6 | -9.4
SMILES | TAAR1 ag | GPR7 antagonist | TAAR1 antagonist | OX1R antag-1 | OX1R antag-2 | CHO parental Ca
C/C(=N\Nc1ccc([N+](=O)[O-])cc1[N+](=O)[O-])C(C)(C)C(C(=O)O)C(=O)O | 0.7 | -7.5 | -14.1 | 73.0* | -10.2 | -7.1
Cc1cc(C)n2nc(Nc3ccccc3)cc2n1 | -0.5 | -3.2 | -10.3 | 48.7* | -1.6 | -19.7
C[C@H]1COC(=O)[C@H](Cc2ccc(F)cc2)C/C=C\C[C@H](CC(=O)N(CCO)Cc2ccccc2)C(=O)N1 | 9.6 | . | 8.1 | 5.4 | -36.0 | -16.6
COC(=O)/C=C1\Nc2ccc(Cl)cc2C(=O)NC1=O | -0.3 | . | -16.5 | . | . | .
Cc1ccc(S(=O)(=O)N2[C@@H](c3cccc(Cl)c3)C(C(=O)O)=CC[C@H]2c2ccc(Cl)cc2)cc1 | 3.6 | . | 52.2* | 73.9* | 30.5 | -0.6
O=C(CN1C(=O)NC2(CCc3ccccc32)C1=O)Nc1ccccc1OC(F)F (centres undefined) | 17.2 | . | -11.5 | 7.6 | -9.3 | -9.6
O=C1N=c2ccccc2=C1c1sc(Nc2cccc(O)c2)nc1O | 4.3 | 18.6 | 41.7 | 54.3* | 1.0 | -8.9
O=C(Nc1ccc(Cl)c(Cl)c1)Nc1ccc(Br)cc1F | 16.0 | -3.4 | -19.6 | 49.8 | 31.8 | 35.5*
Cc1cccc2cc(CN(CC3CCCO3)S(=O)(=O)c3ccccc3)c(=O)[nH]c12 (centres undefined) | 10.1 | -6.8 | 48.8* | 6.5 | -15.9 | -26.4
CC(C)(C)c1ccc(OCc2ccc(C(=O)N/N=C/c3ccc(O)c(O)c3)cc2)cc1 | 16.3 | -6.1 | 53.0* | 10.6 | -10.4 | 3.6
CCCc1cc(=O)oc2cc(OCc3ccc(C(=O)O)cc3)ccc12 | 19.0 | -1.1 | 13.3 | 1.6 | 2.2 | 4.8
CCOC(=O)c1cc(-c2cccc([N+](=O)[O-])c2)on1 | -1.2 | -16.6 | -12.1 | 26.5 | 10.7 | 18.9
CCOC(=O)c1sc(NC(=O)Nc2cccc(Cl)c2)cc1C | 7.2 | 5.8 | 48.1 | 47.0* | 36.4 | 33.9*
O=C(NC1CCN(Cc2ccccc2)CC1)C(NS(=O)(=O)c1cccc2nsnc12)c1ccccc1 (centres undefined) | 1.6 | -7.5 | 1.4 | 76.5 | -36.1 | -23.4
O=S(=O)(/N=S1\CC=CCN1S(=O)(=O)c1ccccc1)c1ccccc1 (centres undefined) | 67.1* | . | -8.1 | . | . | .
Cc1cc(/C=C(/C#N)c2nc3ccccc3[nH]2)c(C)n1-c1cc(C(=O)O)cc(C(=O)O)c1 | 0.9 | -2.0 | -1.8 | . | . | .
CC1=C(C(=O)OCC(C)C)C23C(=O)c4ccccc4C2(O1)OC(N)=C3C#N (centres undefined) | 2.1 | -7.4 | -4.8 | 12.6 | -20.9 | -10.8
c1ccc(COCCN2CCN(CCOCc3ccccc3)CC2)cc1 | . | 4.8 | . | 8.9 | -20.9 | -4.2
CC(NC(=O)COC(=O)c1cc([N+](=O)[O-])ccc1N1CCOCC1)c1ccc(F)cc1 (centres undefined) | 2.0 | . | 9.8 | 39.5* | -15.4 | -16.0
COc1ccc(-c2[nH]nc3nc(N4CCN(C(=O)c5ccoc5)CC4)cc(C(F)(F)F)c23)cc1 | 5.0 | . | 49.1* | . | . | .
CCn1ncc(CN2CCCC(C(=O)Nc3cccc(-c4cc5ccccc5[nH]4)c3)C2)c1C (centres undefined) | 40.7* | 16.6 | 21.1 | 6.8 | -10.5 | -9.1
Cc1ccccc1OCC(=O)Nc1ccc(C)c(S(=O)(=O)N2CCCCCC2)c1 | 0.0 | . | 49.0* | 37.2 | -19.3 | 7.6
